Measured values as given in ChEMBL document CHEMBL1165886, “Synthesis, anticonvulsant and toxicity screening of newer pyrimidine semicarbazone derivatives” (Eur J Med Chem, 2010).
Activity calls are given as the source filed them. No cut-off for these calls is given here.

Legend:
Mus musculus [1] = experiment: Anticonvulsant activity in ip dosed Albino mouse assessed as protection against maximal electric shock-induced seizure after 0.5 hrs; assay type: functional
Outline: (§1)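 Mice given test compound i.p. in polyethylene glycol at 30, 100 and 300 mg/kg; corneal electrodes delivered 50 mA, 60 Hz for 0.25 s at 0.5 h and 4.0 h after dosing. Protection scored as abolition of hind limb tonic extension.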

Mus musculus [2] = experiment: Anticonvulsant activity in Albino mouse assessed as protection against maximal electric shock-induced seizure at 300 mg/kg, ip after 4 hrs; assay type: functional, organism-based; parameters: dose 300 mg/kg; outline: as §1
Mus musculus [3] = experiment: Anticonvulsant activity in Albino mouse assessed as protection against scPTZ-induced seizure at 300 mg/kg, ip after 0.5 hrs; assay type: functional, organism-based; parameters: dose 300 mg/kg
Outline: (§2)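 Test compound given i.p. in polyethylene glycol at 30, 100 and 300 mg/kg. Pentylenetetrazole 75 mg/kg, as a 0.5% solution, injected subcutaneously in the posterior midline. Animals examined 0.5 h and 4 h after dosing. Value is the minimum dose active in half or more of the mice; dash means no activity at maximum dose.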

Mus musculus [4] = experiment: Anticonvulsant activity in Albino mouse assessed as protection against scPTZ-induced seizure at 300 mg/kg, ip after 4 hrs; assay type: functional, organism-based; parameters: dose 300 mg/kg; outline: as §2
Mus musculus [5] = experiment: Anticonvulsant activity in ip dosed Albino mouse assessed as protection against maximal electric shock-induced seizure after 4 hrs; assay type: functional; outline: as §1
Mus musculus [6] = experiment: Anticonvulsant activity in ip dosed Albino mouse assessed as protection against scPTZ-induced seizure after 0.5 hrs; assay type: functional; outline: as §2
Mus musculus [7] = experiment: Anticonvulsant activity in ip dosed Albino mouse assessed as protection against scPTZ-induced seizure after 4 hrs; assay type: functional; outline: as §2
[8] = Neurotoxicity in ip dosed Albino mouse assessed as minimal motor impairment after 4 hrs by rotarod test; assay type: toxicity, organism-based; details: in vivo
Outline: (§3)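 Mice pretrained on an accelerating rotorod, 3.2 cm diameter, rotating at 10 rpm. Test compound given i.p. in polyethylene glycol at 30, 100 and 300 mg/kg; examined at 0.5 h and 4 h. Neurotoxicity = inability to hold equilibrium on the rod for at least 1 min in each trial. Minimum dose affecting half or more of mice reported.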

Mus musculus [9] = species: Mus musculus; experiment: Hepatotoxicity in Albino mouse assessed as albumin level measured per 100 mL (RVb =1.45 +/- 0.06 g); assay type: toxicity, organism-based; details: in vivo
Mus musculus [10] = species: Mus musculus; experiment: Hepatotoxicity in Albino mouse assessed as globulin level measured per 100 mL (RVb = 0.24 +/- 0.03 g); assay type: toxicity, organism-based; details: in vivo
Mus musculus [11] = species: Mus musculus; experiment: Hepatotoxicity in Albino mouse assessed as total protein level measured per 100 mL (RVb = 1.69 +/- 0.05 g); assay type: toxicity, organism-based; details: in vivo
Mus musculus [12] = experiment: Neurotoxicity in Albino mouse assessed as minimal motor impairment at 300 mg/kg, ip after 0.5 hrs by rotarod test; assay type: toxicity, organism-based; parameters: dose 300 mg/kg, route intraperitoneal; details: in vivo; outline: as §3
Mus musculus [13] = species: Mus musculus; experiment: Hepatotoxicity in Albino mouse assessed as change in alkaline phosphatase level; assay type: toxicity, organism-based; details: in vivo
Outline: (§4)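 Serum alkaline phosphatase, SGOT and SGPT levels measured in treated mice versus control; transaminases estimated by the Reitman–Frankel method. Results given as mean ± SEM.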

Mus musculus [14] = species: Mus musculus; experiment: Hepatotoxicity in Albino mouse assessed as change in SGOT level; assay type: toxicity, organism-based; details: in vivo; outline: as §4
Mus musculus [15] = species: Mus musculus; experiment: Hepatotoxicity in Albino mouse assessed as change in SGPT level; assay type: toxicity, organism-based; details: in vivo; outline: as §4
[16] = Neurotoxicity in ip dosed Albino mouse assessed as minimal motor impairment after 0.5 hrs by rotarod test; assay type: toxicity, organism-based; details: in vivo; outline: as §3
Mus musculus [17] = experiment: Anticonvulsant activity in Albino mouse assessed as protection against maximal electric shock-induced seizure at 300 mg/kg, ip after 0.5 hrs; assay type: functional, organism-based; parameters: dose 300 mg/kg; outline: as §1
Mus musculus [18] = experiment: Neurotoxicity in Albino mouse assessed as minimal motor impairment at 300 mg/kg, ip after 4 hrs by rotarod test; assay type: toxicity, organism-based; parameters: dose 300 mg/kg, route intraperitoneal; details: in vivo; outline: as §3

Row | Structure (SMILES) | ED50 (Mus musculus [1]) | Activity (Mus musculus [3]) | Activity (Mus musculus [4]) | ED50 (Mus musculus [5]) | ED50 (Mus musculus [6]) | ED50 (Mus musculus [7]) | TD50 at 4 h [8] | TD50 at 0.5 h [16] | Activity (Mus musculus [17]) | further results
1 | COc1ccc(-c2cc(-c3ccc(Cl)cc3)nc(NC(=O)N/N=C(/C)c3ccc(C)cc3)n2)cc1 | 300 mg/kg | inactive | inactive |  |  |  |  |  |  | Activity (Mus musculus [2]): inactive
2 | C/C(=N/NC(=O)Nc1nc(-c2ccc(C)cc2)cc(-c2ccc(F)cc2)n1)c1ccc(Cl)cc1 | 30 mg/kg |  |  | 100 mg/kg | 100 mg/kg | 300 mg/kg | 300 mg/kg |  |  | Activity (Mus musculus [9]): 1.62 g; Activity (Mus musculus [10]): 0.31 g; Activity (Mus musculus [11]): 1.93 g; Activity (Mus musculus [12]): Non-toxic; Activity (Mus musculus [13]): Non-toxic; Activity (Mus musculus [14]): Non-toxic; Activity (Mus musculus [15]): Non-toxic
3 | C/C(=N/NC(=O)Nc1nc(-c2ccc(C)cc2)cc(-c2ccc(F)cc2)n1)c1ccc([N+](=O)[O-])cc1 | 100 mg/kg | inactive |  | 300 mg/kg |  | 300 mg/kg | 100 mg/kg | 100 mg/kg |  | 
4 | COc1ccc(-c2cc(-c3ccc(Cl)cc3)nc(NC(=O)N/N=C\c3cccc(Cl)c3)n2)cc1OC | 100 mg/kg | inactive |  | 300 mg/kg |  | 300 mg/kg | 300 mg/kg | 300 mg/kg |  | 
5 | COc1ccc(-c2cc(-c3ccc(Cl)cc3)nc(NC(=O)N/N=C\c3ccccc3Cl)n2)c(OC)c1 |  | inactive | inactive | 300 mg/kg |  |  |  |  | inactive | 
6 | COc1ccc(-c2cc(-c3ccc(Cl)cc3)nc(NC(=O)N/N=C\c3ccccc3[N+](=O)[O-])n2)c(OC)c1 |  | inactive | inactive | 300 mg/kg |  |  |  |  | inactive | 
7 | COc1ccc(/C(C)=N\NC(=O)Nc2nc(-c3ccc(F)cc3)cc(-c3ccc([N+](=O)[O-])cc3)n2)cc1 | 100 mg/kg |  |  |  | 100 mg/kg | 300 mg/kg |  | 300 mg/kg |  | Activity (Mus musculus [2]): inactive; Activity (Mus musculus [18]): Non-toxic
8 | C/C(=N/NC(=O)Nc1nc(-c2ccc(Cl)cc2)cc(-c2ccc([N+](=O)[O-])cc2)n1)c1ccc(C)cc1 | 300 mg/kg | inactive |  | 300 mg/kg |  | 300 mg/kg |  |  |  | 
9 | C/C(=N/NC(=O)Nc1nc(-c2ccc(C)cc2)cc(-c2ccc(Cl)cc2)n1)c1ccc(Cl)cc1 | 30 mg/kg |  |  | 300 mg/kg | 300 mg/kg | 300 mg/kg |  |  |  | Activity (Mus musculus [9]): 1.52 g; Activity (Mus musculus [10]): 0.19 g; Activity (Mus musculus [11]): 1.71 g; Activity (Mus musculus [12]): Non-toxic; Activity (Mus musculus [18]): Non-toxic; Activity (Mus musculus [13]): Non-toxic; Activity (Mus musculus [14]): Non-toxic; Activity (Mus musculus [15]): Non-toxic
10 | COc1ccc(-c2cc(-c3ccc(Cl)cc3)nc(NC(=O)N/N=C(/C)c3ccccc3Cl)n2)cc1 |  | inactive |  |  |  | 300 mg/kg |  |  | inactive | Activity (Mus musculus [2]): inactive
11 | COc1ccc(/C(C)=N\NC(=O)Nc2nc(-c3ccc(Cl)cc3)cc(-c3ccc([N+](=O)[O-])cc3)n2)cc1 |  | inactive | inactive | 300 mg/kg |  |  |  |  | inactive | 
12 | COc1ccc(-c2cc(-c3ccc(F)cc3)nc(NC(=O)N/N=C\c3cccc(Cl)c3)n2)cc1OC | 300 mg/kg | inactive | inactive | 300 mg/kg |  |  |  |  |  | 
13 | CCC1(c2ccccc2)C(=O)NC(=O)NC1=O [PHENOBARBITAL] | 100 mg/kg | inactive | inactive | 30 mg/kg |  |  | 300 mg/kg | 100 mg/kg |  | 
14 | COc1ccc(-c2cc(-c3ccc(Cl)cc3)nc(NC(=O)N/N=C\c3ccc([N+](=O)[O-])cc3)n2)cc1OC | 30 mg/kg |  |  | 100 mg/kg | 100 mg/kg | 100 mg/kg |  |  |  | Activity (Mus musculus [9]): 1.74 g; Activity (Mus musculus [10]): 0.26 g; Activity (Mus musculus [11]): 2 g; Activity (Mus musculus [12]): Non-toxic; Activity (Mus musculus [18]): Non-toxic; Activity (Mus musculus [13]): Non-toxic; Activity (Mus musculus [14]): Non-toxic; Activity (Mus musculus [15]): Non-toxic
15 | COc1ccc(-c2cc(-c3ccc(F)cc3)nc(NC(=O)N/N=C\c3ccc([N+](=O)[O-])cc3)n2)cc1OC | 100 mg/kg |  | inactive | 300 mg/kg | 300 mg/kg |  | 300 mg/kg |  |  | Activity (Mus musculus [12]): Non-toxic
16 | COc1ccc(-c2cc(-c3ccc(F)cc3)nc(NC(=O)N/N=C\c3ccccc3[N+](=O)[O-])n2)c(OC)c1 | 300 mg/kg | inactive |  |  |  | 300 mg/kg |  |  |  | Activity (Mus musculus [2]): inactive
17 | CCC1(C)CC(=O)NC1=O (stereo unspecified) [ETHOSUXIMIDE] |  |  |  |  | 100 mg/kg | 300 mg/kg |  |  | inactive | Activity (Mus musculus [2]): inactive; Activity (Mus musculus [12]): Non-toxic; Activity (Mus musculus [18]): Non-toxic
18 | COc1ccc(-c2cc(-c3ccc(F)cc3)nc(NC(=O)N/N=C(/C)c3ccc(C)cc3)n2)cc1 |  |  |  | 100 mg/kg | 300 mg/kg |  |  | 100 mg/kg | inactive | Activity (Mus musculus [18]): Non-toxic
19 | C/C(=N/NC(=O)Nc1nc(-c2ccc(C)cc2)cc(-c2ccc(Cl)cc2)n1)c1ccc([N+](=O)[O-])cc1 | 100 mg/kg |  |  | 300 mg/kg | 300 mg/kg | 300 mg/kg | 100 mg/kg | 100 mg/kg |  | 
20 | C/C(=N/NC(=O)Nc1nc(-c2ccc(F)cc2)cc(-c2ccc([N+](=O)[O-])cc2)n1)c1ccc(C)cc1 | 100 mg/kg |  |  | 300 mg/kg | 300 mg/kg | 300 mg/kg | 300 mg/kg |  |  | Activity (Mus musculus [12]): Non-toxic
21 | O=C1NC(=O)C(c2ccccc2)(c2ccccc2)N1 [PHENYTOIN] | 30 mg/kg | inactive | inactive | 30 mg/kg |  |  | 100 mg/kg | 100 mg/kg |  | 
22 | COc1ccc(-c2cc(-c3ccc(F)cc3)nc(NC(=O)N/N=C\c3ccccc3Cl)n2)c(OC)c1 |  | inactive | inactive | 300 mg/kg |  |  |  |  | inactive | 
